Compound activity deposited in PubChem by Johns Hopkins Ion Channel Center.
Hits are enriched below; roughly 2.3% of the tested compounds scored in any of these assays.
TRPC6 inh = blocks the mouse TRPC6 cation channel | Q61143 | HEK293-TRPC6, membrane potential dye, ACh-evoked depolarization; hits give low values | B-score at 10 µM | 310,000 tested, 1.1% active;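 active = B-score under library mean minus 3 SD, initial fluorescence not abnormally high, positive integrated signal ratio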;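 note: B-score derived from integrated fluorescence ratio over the kinetic read; more negative B-score means stronger inhibition of depolarization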
TRPC6 activator = activators of mouse TRPC6 channel; B-score at 10 µM; AID 2550; HEK293-TRPC6 membrane potential dye fluorescence; hits give high values; 310,000 tested, 0.13% active;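 active = B-score of the integrated fluorescence ratio above library mean plus 3 SD, and starting fluorescence ratio within library mean plus 5 SD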;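 note: higher score means more depolarization so channel activation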
TRPC4 block = inhibitors of mouse TRPC4 channel; Q9QUQ5; HEK293 TRPC4beta/mu-opioid, DAMGO-evoked Fluo4 calcium flux; hits give low values; B-score at 10 µM; AID 2247; 300,000 tested, 0.39% active;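 active = B-score over 3 SD under the library average, no early fluorescence shift, positive overall ratio signal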
Target sequence (Q9QUQ5 whole entry, looked up): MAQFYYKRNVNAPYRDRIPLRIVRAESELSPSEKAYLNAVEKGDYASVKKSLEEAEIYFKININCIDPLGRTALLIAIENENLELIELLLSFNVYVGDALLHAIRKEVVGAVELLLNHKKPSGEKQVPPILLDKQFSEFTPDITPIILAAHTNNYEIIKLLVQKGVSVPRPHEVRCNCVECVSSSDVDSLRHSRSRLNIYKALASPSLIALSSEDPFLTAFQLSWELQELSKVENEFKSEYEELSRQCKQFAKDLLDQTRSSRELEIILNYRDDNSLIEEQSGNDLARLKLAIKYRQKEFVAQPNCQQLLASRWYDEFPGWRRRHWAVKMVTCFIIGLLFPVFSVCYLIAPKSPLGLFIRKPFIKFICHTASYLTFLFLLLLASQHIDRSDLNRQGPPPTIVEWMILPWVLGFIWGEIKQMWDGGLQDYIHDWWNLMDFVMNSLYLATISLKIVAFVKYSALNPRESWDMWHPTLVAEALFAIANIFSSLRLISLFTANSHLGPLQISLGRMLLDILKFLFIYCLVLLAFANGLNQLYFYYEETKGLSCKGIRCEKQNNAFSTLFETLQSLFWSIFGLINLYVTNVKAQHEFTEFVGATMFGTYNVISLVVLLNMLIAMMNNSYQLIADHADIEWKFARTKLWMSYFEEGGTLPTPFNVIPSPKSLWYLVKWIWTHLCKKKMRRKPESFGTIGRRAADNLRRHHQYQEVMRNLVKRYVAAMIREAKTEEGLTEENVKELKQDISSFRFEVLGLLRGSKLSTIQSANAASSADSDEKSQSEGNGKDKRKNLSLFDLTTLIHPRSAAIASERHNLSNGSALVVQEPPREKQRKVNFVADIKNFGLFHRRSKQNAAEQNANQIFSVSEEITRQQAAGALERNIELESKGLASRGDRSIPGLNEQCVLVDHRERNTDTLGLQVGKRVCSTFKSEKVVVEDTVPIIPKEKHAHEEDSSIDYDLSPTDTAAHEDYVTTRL
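Material: HEK293 cells with stable TRPC4beta plus mu-opioid receptor expression; probe or stimulus: DAMGO in two steps, submaximal then maximal; technique: Fluo4 calcium fluorescence by kinetic imaging, 5 s 1 Hz baseline; measure: integrated fluorescence ratio relative to baseline, converted to per-well B score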
TRPC4 PAM = TRPC4 (mouse) allosteric potentiation; Q9QUQ5; HEK293 TRPC4beta/mu-opioid, DAMGO EC20, Fluo-4 Ca2+ flux; hits give high values; B-score at 10 µM; 310,000 tested, 0.42% active; AID 2227;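 active = B-score of calcium response area above 5 SD of library B-scores, with initial fluorescence ratio within 5 SD of library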;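 note: B-score of integrated fluorescence ratio over time as area under calcium response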
TRPC4 agonist = TRPC4 (mouse) channel activation; HEK293 TRPC4beta/mu-opioid, Fluo4 calcium fluorescence; hits give high values; B-score at 10 µM; 310,000 tested, 0.49% active; AID 2237;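 active = B-score above 5 SD of library B-scores, and initial fluorescence ratio not above library mean plus 5 SD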;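 note: positive B-score marks a calcium rise read as TRPC4 activation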
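system = HEK293 cells stably co-expressing mouse TRPC4beta and mu-opioid receptor | schedule = Fluo4 dye loading 45 min at room temperature, 110 s recording | measure = B-scored integrated calcium fluorescence ratio | signal = Fluo4 calcium-sensitive dye fluorescence, kinetic, 1 Hz baseline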
An asterisk follows results filed as active; i = inactive.

SMILES | TRPC6 inh | TRPC6 activator | TRPC4 block | TRPC4 PAM | TRPC4 agonist
CCCCc1nnc(NC(=O)CSc2nc(O)c(Cc3ccccc3)c(=O)[nH]2)s1 | i | i | i | i | i
Cc1ccccc1C(=O)NNC(=S)NC(=O)COc1ccccc1 | i | i | i | i | 177*
CCn1c(N2CCN(S(=O)(=O)CC)CC2)nc2ccccc21 | i | i | i | i | 126*
Cc1ccc(-c2c[n+](Cc3ccc(Cl)cc3)c3n2CCC3)cc1 | i | i | i | i | i
NC(=O)C(c1ccc(Cl)cc1Cl)c1ncc(C(F)(F)F)cc1Cl (configuration not stated) | i | i | i | 14* | i
CCOC(=O)Cn1c(=O)oc2cc(S(=O)(=O)Nc3ccc(F)cc3)ccc21 | i | i | i | i | 47*
O=C(NC1CCN(Cc2ccccc2)CC1)C12CC3CC(CC(C3)C1)C2 | i | i | i | i | 123*
O=C(CN1CCN(S(=O)(=O)c2cc(Cl)ccc2Cl)CC1)Nc1ccc2c(c1)OCCO2 | -5.6* | i | i | i | 57*
COc1cccc(NC(=S)NN2C(C)CCCC2C)c1 (configuration not stated) | i | i | i | 11* | i
Cc1ccc(S(=O)(=O)N2CCC(=O)N(CCOC(=O)Nc3ccccc3C)CC2)cc1 | i | i | i | i | i
CCCCN(CC)CCCNC(=O)CC1Oc2ccccc2NC1=O (configuration not stated) | i | i | i | i | 56*
CN(C(=O)c1ccc(OC2CCN(CCc3ccccc3)CC2)cc1)C1CCOCC1 | i | i | i | i | i
CCOc1ccccc1OCCN1CCC(Cc2ccccc2)CC1 | i | i | i | i | i
CC(C)C(C)(C#N)NC(=O)CSc1nc2scc(-c3ccc(F)cc3)c2c(=O)n1Cc1ccccc1 (configuration not stated) | i | i | i | i | i
COc1ccc2nc(C)cc(NCc3ccc(F)cc3)c2c1 | i | i | -6* | i | i
Cn1c(C(=O)NCCN2CCOCC2)cc2c(=O)n3ccccc3nc21 | i | i | i | i | i
CCN1CCN(c2ccc(S(=O)(=O)N3CCOCC3)cc2NC(=O)c2cc(Cl)nc3ccccc23)CC1 | i | i | i | i | 47*
Cn1cnnc1SCC(=O)NC1CCCN(Cc2ccccc2F)C1 (configuration not stated) | i | i | i | i | i
CCc1nc(CN2CCCC(C(=O)c3ccc4c5c(cccc35)CC4)C2)c(C)[nH]1 (configuration not stated) | i | i | i | i | 116*
CCCCCOc1ccc(Br)cc1/C(C)=N/NC1=NCCN1 | -5.9* | i | i | i | i
CCCN(Cc1nnc(-c2ccccc2Cl)o1)C(=O)c1cccc(S(=O)(=O)N2CCOCC2)c1 | i | i | i | i | i
Cc1ccc(CN2CCN(Cc3c(C)nn(-c4ccc(F)cc4)c3C)CC2CCO)o1 (configuration not stated) | i | i | i | i | i
O=C(c1ccccc1)c1cccc[n+]1[O-] | i | i | i | i | i
COc1ccc(-n2nc(C(=O)NCC(=O)Nc3cc(OC)c(OC)c(OC)c3)c3ccccc3c2=O)cc1OC | i | i | i | i | i
OC1(c2ccc(F)cc2)CCN(Cc2ccccc2)C1 (configuration not stated) | i | i | -6* | i | i
SMILES | TRPC6 inh | TRPC6 activator | TRPC4 block | TRPC4 PAM | TRPC4 agonist
CCC1CN(C(=O)Nc2ccc(C)cc2)c2cc(C)ccc2O1 (configuration not stated) | i | i | -6* | i | i
COc1ccc(/C=C2\SC(=S)N(CC3CCCO3)C2=O)cc1 (configuration not stated) | i | i | i | i | i
O=C(Nc1ccc(F)cc1Cl)C1=COCCO1 | i | i | i | i | i
Cc1cccc(C)c1OCCCCN1CCCCC1 | i | i | i | i | i
O=C(NCC1CCCO1)c1c(O)c2ccccc2[nH]c1=O (configuration not stated) | i | i | i | i | i
Cc1ccc(C)c2[nH]c(=O)c(CN(Cc3nnnn3C3CCCCC3)CC3CCCO3)cc12 (configuration not stated) | i | i | -6* | i | i
O=C(Nc1cnn(C23CC4CC(CC(C4)C2)C3)c1)c1cnn2cccnc12 | i | i | i | 73* | i
CCOc1ccc(Br)cc1/C(C)=N\NC1=NCCN1 | i | i | i | i | 82*
COC(=O)c1sccc1NC(=O)CSc1ccccc1NC(=O)CNC(C)C | i | i | -6* | i | i
O=C(NNC(=S)NC(=O)c1sc2ccccc2c1Cl)c1ccc(Cl)cc1 | i | i | i | 56* | i
Cc1ccc(CC(CC(=O)O)C(=O)NCC23CC4CC(CC(C4)C2)C3)cc1 (configuration not stated) | i | i | i | 14* | i
C=CCNc1nc(Nc2ccc(OC)cc2)nc(OCC)n1 | i | i | i | i | i
Cc1ccccc1N(CC(=O)N/N=C/c1ccc(F)cc1)C(=O)c1ccccc1 | i | i | i | i | 91*
O=C1CCC([N+](=O)[O-])C(c2ccccc2Cl)N1 (configuration not stated) | i | i | i | i | i
CCCN(CCC)CCCNC(=O)c1cc2cc3ccc(Cl)cc3nc2o1 | i | i | i | i | 53*
O=C1CN=C(Nc2cccc(C(F)(F)F)c2)N1C1CCCC1 | i | i | -6* | i | i
CCOC(=O)C1(CC2CCCCO2)CCN(Cc2cn[nH]c2-c2cccc(F)c2)CC1 (configuration not stated) | i | i | i | i | 76*
Nc1ccc(S(=O)(=O)c2ccc(Cl)cc2)cc1 | i | i | i | i | i
Cc1cc(C)nc(NC(N)=NC2CCCCC2)n1 | i | i | -9* | i | i
COc1cc([N+](=O)[O-])cc2cc(C(=O)N3CCCC3)c(=O)oc12 | i | i | i | i | i
Cc1c(C(=O)N2CCCC2)oc2c1-c1nn(CC(=O)NCCCOC(C)C)cc1CC2 | i | i | i | i | i
COc1ccc(CNC(=O)c2noc(C)c2[N+](=O)[O-])cc1 | i | i | i | i | i
COc1ccc(-c2cc(C(F)(F)F)nc(N3CCN(C)CC3)n2)cc1 | i | i | i | 15* | i
CN1CCN(C2=C(NS(=O)(=O)c3cccs3)C(=O)c3ccccc3C2=O)CC1 | i | i | i | i | i
CCCCCCN1C=C/C(=C\C=C(C#N)C#N)c2ccccc21 | i | i | i | i | i
Cc1ccc(C)c2[nH]c(=O)c(C(c3nnnn3Cc3ccco3)N3CCc4ccccc4C3)cc12 (configuration not stated) | i | i | i | 11* | i
